{"source": "ChEMBL document CHEMBL4007505", "about": "(J Med Chem, 2017)", "key": {"[1]": {"target": "T1, Sodium-dependent dopamine transporter (Homo sapiens, UniProt Q01959)", "T1 sequence (Q01959 whole entry)": "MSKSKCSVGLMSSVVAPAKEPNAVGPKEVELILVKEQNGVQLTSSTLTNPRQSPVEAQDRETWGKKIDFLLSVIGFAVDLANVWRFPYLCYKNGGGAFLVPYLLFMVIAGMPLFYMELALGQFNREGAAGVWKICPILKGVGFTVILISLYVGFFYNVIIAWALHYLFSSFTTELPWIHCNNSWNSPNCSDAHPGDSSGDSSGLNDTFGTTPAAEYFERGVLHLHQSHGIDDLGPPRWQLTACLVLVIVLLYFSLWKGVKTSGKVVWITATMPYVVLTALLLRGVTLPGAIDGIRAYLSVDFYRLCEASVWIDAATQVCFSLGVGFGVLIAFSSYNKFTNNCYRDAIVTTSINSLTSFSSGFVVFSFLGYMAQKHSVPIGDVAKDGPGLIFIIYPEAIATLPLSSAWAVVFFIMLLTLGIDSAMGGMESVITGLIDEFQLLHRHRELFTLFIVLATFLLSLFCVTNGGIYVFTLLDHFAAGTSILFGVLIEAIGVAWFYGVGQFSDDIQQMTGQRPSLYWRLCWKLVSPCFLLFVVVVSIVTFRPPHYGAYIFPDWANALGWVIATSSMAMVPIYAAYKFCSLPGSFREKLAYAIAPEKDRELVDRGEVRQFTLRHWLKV", "test": "Inhibition of [3H]mazindol binding to recombinant human DAT expressed in HEK293 cell membranes preincubated for 10 mins followed by radioligand addition measured after 90 mins by micro beta scintillation counting analysis"}, "[2]": {"target": "T1, Sodium-dependent dopamine transporter", "test": "Enhancing of [3H]mazindol binding to recombinant human DAT expressed in HEK293 cell membranes preincubated for 10 mins followed by radioligand addition measured after 90 mins by micro beta scintillation counting analysis", "details": "hek293", "outline": "(§1)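 Membranes of HEK-293 cells stably expressing hDAT, hNET or hSERT. […] Compound preincubated 10 min at room temperature, then [125I]23 (40-80 pM final) or [3H]26 (1-3 nM for DAT and NET, 10-13 nM for SERT) added. Incubated 90 min at room temperature in the dark, then filtered. EC50 or Ki; mean ± SEM.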"}, "[3]": {"target": "T2, Sodium-dependent noradrenaline transporter (Homo sapiens, UniProt P23975)", "T2 sequence (P23975 whole entry)": "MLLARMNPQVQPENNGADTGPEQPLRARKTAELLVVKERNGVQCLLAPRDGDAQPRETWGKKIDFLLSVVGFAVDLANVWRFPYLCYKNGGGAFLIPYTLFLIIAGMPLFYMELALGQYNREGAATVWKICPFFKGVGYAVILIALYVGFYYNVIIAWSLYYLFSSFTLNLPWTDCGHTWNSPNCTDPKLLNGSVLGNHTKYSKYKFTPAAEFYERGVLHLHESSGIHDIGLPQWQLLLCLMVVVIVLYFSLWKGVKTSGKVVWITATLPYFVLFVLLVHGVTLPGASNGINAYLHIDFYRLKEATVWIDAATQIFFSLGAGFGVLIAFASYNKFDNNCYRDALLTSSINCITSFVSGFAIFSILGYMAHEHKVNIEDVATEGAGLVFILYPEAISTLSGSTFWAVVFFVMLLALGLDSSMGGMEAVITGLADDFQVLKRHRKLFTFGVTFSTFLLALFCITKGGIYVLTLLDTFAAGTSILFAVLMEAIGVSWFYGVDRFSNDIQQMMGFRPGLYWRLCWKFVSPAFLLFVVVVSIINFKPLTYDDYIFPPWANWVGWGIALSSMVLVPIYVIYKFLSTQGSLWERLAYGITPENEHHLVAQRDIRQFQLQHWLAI", "test": "Enhancing of [3H]mazindol binding to recombinant human NET expressed in HEK293 cell membranes preincubated for 10 mins followed by radioligand addition measured after 90 mins by micro beta scintillation counting analysis"}, "[4]": {"target": "T1, Sodium-dependent dopamine transporter", "test": "Inhibition of [3H]WIN35,428 binding to recombinant human DAT expressed in HEK293 cell membranes at 10 uM pre-incubated for 10 mins before radioligand addition and measured 90 mins after radioligand addition by micro beta scintillation counting analysis relative to control"}, "Adenosine receptor A3": {"target": "T3, Adenosine receptor A3 (Homo sapiens, UniProt P0DMS8)", "T3 sequence (P0DMS8 whole entry)": "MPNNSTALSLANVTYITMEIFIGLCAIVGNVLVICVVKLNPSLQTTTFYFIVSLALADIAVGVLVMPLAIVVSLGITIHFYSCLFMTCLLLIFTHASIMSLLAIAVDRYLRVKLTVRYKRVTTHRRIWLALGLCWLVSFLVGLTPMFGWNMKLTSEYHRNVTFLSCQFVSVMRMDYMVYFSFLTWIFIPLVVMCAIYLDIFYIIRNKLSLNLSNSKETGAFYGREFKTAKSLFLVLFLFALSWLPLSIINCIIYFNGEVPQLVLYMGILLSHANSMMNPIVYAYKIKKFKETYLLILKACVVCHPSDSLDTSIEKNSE", "test": "Displacement of [125I]N6-(4-amino-3-iodobenzyl)adenosine-5'-N-methyluronamide from human A3AR expressed in HEK293T cells pre-incubated for 10 mins before radioligand addition and measured 90 mins after radioligand addition by micro beta scintillation counting analysis relative to control", "format": "cell-based, HEK-293T"}, "[5]": {"target": "T4, Adenosine receptor A3 (Mus musculus) (UniProt Q61618)", "T4 sequence (whole entry)": "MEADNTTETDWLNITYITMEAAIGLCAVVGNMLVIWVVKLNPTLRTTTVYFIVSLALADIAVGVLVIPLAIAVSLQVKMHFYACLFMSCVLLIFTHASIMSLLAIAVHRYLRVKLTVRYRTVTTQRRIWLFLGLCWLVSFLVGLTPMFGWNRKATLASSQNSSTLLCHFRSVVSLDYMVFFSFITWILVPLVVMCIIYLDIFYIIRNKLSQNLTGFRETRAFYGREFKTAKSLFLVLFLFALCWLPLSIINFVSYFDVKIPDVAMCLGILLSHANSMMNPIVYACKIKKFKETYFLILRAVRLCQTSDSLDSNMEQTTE", "test": "Displacement of [125I]N6-(4-amino-3-iodobenzyl)adenosine-5'-N-methyluronamide from mouse A3AR expressed in HEK293T cells at 10 uM pre-incubated for 10 mins before radioligand addition and measured 90 mins after radioligand addition by micro beta scintillation counting analysis relative to control", "format": "cell-based"}, "[6]": {"target": "Sigma intracellular receptor 2 (Rattus norvegicus, UniProt Q5U3Y7)", "sequence (Q5U3Y7 whole entry)": "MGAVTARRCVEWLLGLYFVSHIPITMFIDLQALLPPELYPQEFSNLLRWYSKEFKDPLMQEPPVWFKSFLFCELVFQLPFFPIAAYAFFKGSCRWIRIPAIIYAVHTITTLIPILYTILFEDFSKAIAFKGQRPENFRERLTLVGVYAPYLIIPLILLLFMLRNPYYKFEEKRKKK", "test": "Displacement of [3H]DTG from rat sigma 2 receptor"}, "[7]": {"target": "T5, 5-hydroxytryptamine receptor 2C (Homo sapiens, UniProt P28335)", "T5 sequence (P28335 whole entry)": "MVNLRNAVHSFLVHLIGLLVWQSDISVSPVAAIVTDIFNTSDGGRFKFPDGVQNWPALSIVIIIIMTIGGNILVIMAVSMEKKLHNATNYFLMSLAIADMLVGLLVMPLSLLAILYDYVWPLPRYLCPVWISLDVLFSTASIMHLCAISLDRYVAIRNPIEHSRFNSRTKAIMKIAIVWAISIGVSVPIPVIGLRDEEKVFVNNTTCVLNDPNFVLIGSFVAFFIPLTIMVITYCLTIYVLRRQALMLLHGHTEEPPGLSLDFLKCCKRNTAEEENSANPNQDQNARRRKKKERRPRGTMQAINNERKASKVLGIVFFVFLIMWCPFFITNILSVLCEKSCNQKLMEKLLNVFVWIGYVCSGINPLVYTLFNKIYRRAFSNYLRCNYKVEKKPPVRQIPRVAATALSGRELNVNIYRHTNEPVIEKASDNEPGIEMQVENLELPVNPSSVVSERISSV", "test": "Displacement of [3H]Mesulergine from human 5-HT2C receptor"}, "[8]": {"target": "Adenosine receptor A3 (Homo sapiens) (UniProt P0DMS8)", "test": "Agonist activity at human A3AR assessed as inhibition of cAMP formation at 10 uM relative to adenosine-5'-Nethyluronamide"}, "[9]": {"target": "Muscarinic acetylcholine receptor M5 (Homo sapiens, UniProt P08912)", "sequence (P08912 whole entry)": "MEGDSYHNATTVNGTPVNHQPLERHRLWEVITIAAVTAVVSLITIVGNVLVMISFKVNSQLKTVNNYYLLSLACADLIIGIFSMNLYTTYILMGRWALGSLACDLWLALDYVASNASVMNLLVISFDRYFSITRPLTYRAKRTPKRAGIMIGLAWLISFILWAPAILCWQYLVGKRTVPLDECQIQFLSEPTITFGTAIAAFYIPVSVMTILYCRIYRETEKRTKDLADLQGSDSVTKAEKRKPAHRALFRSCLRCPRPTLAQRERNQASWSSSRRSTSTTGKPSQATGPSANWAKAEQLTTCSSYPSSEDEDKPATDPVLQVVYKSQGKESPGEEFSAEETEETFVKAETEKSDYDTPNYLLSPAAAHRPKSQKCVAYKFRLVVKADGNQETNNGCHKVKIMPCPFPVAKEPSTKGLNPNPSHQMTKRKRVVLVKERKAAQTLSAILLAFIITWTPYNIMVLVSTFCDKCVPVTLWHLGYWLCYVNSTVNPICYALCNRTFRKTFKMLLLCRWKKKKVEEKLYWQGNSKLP", "test": "Displacement of [3H]QNB from human muscarinic M5 receptor"}, "[10]": {"target": "T1, Sodium-dependent dopamine transporter", "test": "Enhancing of [3H]WIN35,428 binding to recombinant human DAT expressed in HEK293 cell membranes at 10 uM pre-incubated for 10 mins before radioligand addition and measured 90 mins after radioligand addition by micro beta scintillation counting analysis relative to control"}, "[11]": {"target": "Sigma non-opioid intracellular receptor 1 (Rattus norvegicus, UniProt Q9R0C9)", "sequence (Q9R0C9 whole entry)": "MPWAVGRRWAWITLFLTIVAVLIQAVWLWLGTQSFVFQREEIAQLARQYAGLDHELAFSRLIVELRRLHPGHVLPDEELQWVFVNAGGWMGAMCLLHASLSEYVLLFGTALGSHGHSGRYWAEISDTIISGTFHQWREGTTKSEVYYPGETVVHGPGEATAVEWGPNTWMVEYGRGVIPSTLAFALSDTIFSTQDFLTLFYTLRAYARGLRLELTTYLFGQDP", "test": "Displacement of [3H]Pentazocine from rat sigma 1 receptor"}, "[12]": {"target": "T6, Sodium-dependent serotonin transporter (Homo sapiens, UniProt P31645)", "T6 sequence (P31645 whole entry)": "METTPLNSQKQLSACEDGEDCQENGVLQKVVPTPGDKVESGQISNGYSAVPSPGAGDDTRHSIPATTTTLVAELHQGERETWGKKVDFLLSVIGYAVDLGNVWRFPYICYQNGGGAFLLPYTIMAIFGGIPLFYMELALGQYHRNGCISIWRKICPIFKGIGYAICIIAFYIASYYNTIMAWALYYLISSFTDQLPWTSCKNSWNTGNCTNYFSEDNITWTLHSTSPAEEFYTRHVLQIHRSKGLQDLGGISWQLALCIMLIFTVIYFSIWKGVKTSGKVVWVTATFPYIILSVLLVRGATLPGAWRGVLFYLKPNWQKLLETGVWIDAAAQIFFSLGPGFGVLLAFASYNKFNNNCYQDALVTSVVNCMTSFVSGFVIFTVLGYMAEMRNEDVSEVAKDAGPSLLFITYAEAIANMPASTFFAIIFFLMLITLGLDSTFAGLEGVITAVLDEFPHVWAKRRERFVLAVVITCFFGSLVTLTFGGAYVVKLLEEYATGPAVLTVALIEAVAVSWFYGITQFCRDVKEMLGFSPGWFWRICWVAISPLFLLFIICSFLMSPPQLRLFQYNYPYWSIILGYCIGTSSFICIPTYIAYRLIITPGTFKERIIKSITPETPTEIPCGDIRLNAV", "test": "Inhibition of [125I]RTI-55 binding to recombinant human SERT expressed in HEK293 cell membranes preincubated for 10 mins followed by radioligand addition measured after 90 mins by micro beta scintillation counting analysis"}, "[13]": {"target": "T1, Sodium-dependent dopamine transporter", "test": "Inhibition of recombinant human DAT expressed in HEK293 cell […] as reduction in [3H]-DA uptake incubated for 22 mins by micro beta scintillation counting analysis"}, "[14]": {"target": "Beta-3 adrenergic receptor (Homo sapiens, UniProt P13945)", "sequence (P13945 whole entry)": "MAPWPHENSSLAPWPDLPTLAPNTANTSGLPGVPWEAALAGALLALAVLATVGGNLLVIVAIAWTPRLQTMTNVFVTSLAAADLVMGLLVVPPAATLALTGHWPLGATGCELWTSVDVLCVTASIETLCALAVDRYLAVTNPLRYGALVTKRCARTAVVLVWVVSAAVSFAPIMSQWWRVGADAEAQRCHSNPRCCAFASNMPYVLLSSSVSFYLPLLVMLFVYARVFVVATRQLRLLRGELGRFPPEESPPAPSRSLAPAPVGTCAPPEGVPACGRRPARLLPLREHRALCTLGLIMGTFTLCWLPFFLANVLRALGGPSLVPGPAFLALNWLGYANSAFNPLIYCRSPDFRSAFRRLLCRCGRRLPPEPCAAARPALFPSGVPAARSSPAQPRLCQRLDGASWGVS", "test": "Displacement of [3H]CGP12177 from human adrenergic beta3 receptor"}, "[15]": {"target": "T1, Sodium-dependent dopamine transporter", "test": "Enhancing of [3H]WIN35,428 binding to recombinant human DAT expressed in HEK293 cell membranes pre-incubated for 10 mins before radioligand addition and measured 90 mins after radioligand addition by micro beta scintillation counting analysis relative to control"}, "[16]": {"target": "T2, Sodium-dependent noradrenaline transporter", "test": "Enhancing of [125I]RTI-55 binding to recombinant human NET expressed in HEK293 cell membranes preincubated for 10 mins followed by radioligand addition measured after 90 mins by micro beta scintillation counting analysis", "set-up": "concentration or dose not given beside the values"}, "[17]": {"target": "T1, Sodium-dependent dopamine transporter", "test": "Enhancing of [125I]RTI-55 binding to recombinant human DAT expressed in HEK293 cell membranes preincubated for 10 mins followed by radioligand addition measured after 90 mins by micro beta scintillation counting analysis", "set-up": "concentration or dose not given beside the values", "outline": "as §1"}, "[18]": {"target": "T6, Sodium-dependent serotonin transporter", "test": "Enhancing of [125I]RTI-55 binding to recombinant human SERT expressed in HEK293 cell membranes preincubated for 10 mins followed by radioligand addition measured after 90 mins by micro beta scintillation counting analysis", "details": "hek293"}, "[19]": {"target": "T2, Sodium-dependent noradrenaline transporter", "test": "Inhibition of [125I]RTI-55 binding to recombinant human NET expressed in HEK293 cell membranes preincubated for 10 mins followed by radioligand addition measured after 90 mins by micro beta scintillation counting analysis"}, "[20]": {"target": "T2, Sodium-dependent noradrenaline transporter", "test": "Inhibition of recombinant human NET expressed in HEK293 […] assessed as reduction in [3H]-norepinephrine uptake incubated for 22 mins by micro beta scintillation counting analysis"}, "[21]": {"target": "T2, Sodium-dependent noradrenaline transporter", "test": "Inhibition of [3H]mazindol binding to recombinant human NET expressed in HEK293 cell membranes preincubated for 10 mins followed by radioligand addition measured after 90 mins by micro beta scintillation counting analysis"}}, "note": "Activity calls are given as the source filed them. The rule behind the calls is not given here.", "data": [{"compound": "COC(=O)[C@H]1[C@@H](c2ccc([125I])cc2)CC2CC[C@H]1N2C", "values": [{"measurement": "Ki", "setting": "[1]", "result": 0.011, "unit": "µM"}, {"measurement": "EC50", "setting": "[2]", "result": "Not Active"}, {"measurement": "EC50", "setting": "[3]", "result": "Not Active"}]}, {"compound": "CCOC(=O)[C@@]12C[C@@H]1[C@@H](n1cnc3c(NC)nc(C#Cc4ccc(Cl)s4)cc31)[C@H](O)[C@@H]2O", "values": [{"measurement": "inhibition", "setting": "[4]", "result": "inactive"}, {"measurement": "Ki", "setting": "Adenosine receptor A3", "result": 0.169, "unit": "µM"}, {"measurement": "inhibition", "setting": "[5]", "result": 18, "unit": "%"}, {"measurement": "Ki", "setting": "[6]", "result": 1.9, "unit": "µM"}, {"measurement": "Ki", "setting": "[7]", "result": 0.395, "unit": "µM"}, {"measurement": "Efficacy", "setting": "[8]", "result": 3.6, "unit": "%"}, {"measurement": "Ki", "setting": "[9]", "result": 3.8, "unit": "µM"}, {"measurement": "Activity", "setting": "[10]", "result": 354, "unit": "%"}, {"measurement": "Ki", "setting": "[11]", "result": 1.04, "unit": "µM"}]}, {"compound": "CNc1nc(C#Cc2ccc(Cl)s2)nc2c1ncn2[C@H]1[C@H](O)[C@H](O)[C@]2(C(=O)OCc3ccccc3)C[C@H]12", "values": [{"measurement": "Ki", "setting": "Adenosine receptor A3", "result": 0.00731, "unit": "µM"}, {"measurement": "inhibition", "setting": "[5]", "result": 48, "unit": "%"}, {"measurement": "Ki", "setting": "[12]", "result": 5.6, "unit": "µM"}, {"measurement": "Activity", "setting": "[10]", "result": "inactive"}]}, {"compound": "CCCNc1nc(C#Cc2ccc(Cl)s2)nc2c1ncn2[C@H]1[C@H](O)[C@H](O)[C@]2(C(=O)NC)C[C@H]12", "values": [{"measurement": "IC50", "setting": "[13]", "result": "> 8.7", "unit": "µM"}, {"measurement": "Ki", "setting": "[14]", "result": 1.44, "unit": "µM"}, {"measurement": "EC50", "setting": "[15]", "result": "> 1", "unit": "µM"}, {"measurement": "Activity", "setting": "[16]", "result": 159, "unit": "%"}, {"measurement": "EC50", "setting": "[16]; read-out: EC50", "result": 0.9, "unit": "µM"}, {"measurement": "Activity", "setting": "[17]", "result": 268, "unit": "%"}, {"measurement": "EC50", "setting": "[17]; read-out: EC50", "result": 1.12, "unit": "µM"}]}, {"compound": "OC1(c2ccc(Cl)cc2)c2ccccc2C2=NCCN21", "note": "(racemic) [MAZINDOL]", "values": [{"measurement": "EC50", "setting": "[18]", "result": "Not Active"}, {"measurement": "Ki", "setting": "[19]", "result": 0.0113, "unit": "µM"}, {"measurement": "IC50", "setting": "[20]", "result": 0.00092, "unit": "µM"}, {"measurement": "Ki", "setting": "[21]", "result": 0.0135, "unit": "µM"}, {"measurement": "EC50", "setting": "[2]", "result": "Not Active"}, {"measurement": "EC50", "setting": "[3]", "result": "Not Active"}, {"measurement": "EC50", "setting": "[16]; hek293", "result": "Not Active"}, {"measurement": "EC50", "setting": "[17]; hek293", "result": "Not Active"}]}]}
